Publication PMC5815365 (Molecular pharmaceutics, 2016)
Where “and” joins values, the source holds several entries; their conditions need not be identical. Equal values may be shown once. Where a name gives a salt, the structure may show the parent alone. Read-outs that look alike come from different tables or passages of the source.

Key:
MCF-7 xenografts [1] = test: Ex vivo dye biodistribution analysis by NIRF of harvested tumors and organs; assay type: in vivo, mice; settings: day 2 of injection
Method in brief: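 Ovariectomized female athymic mice carried mammary fat-pad MCF-7 xenografts (5 million cells in Matrigel, estradiol:cholesterol 1:3 implants), grown to about 150 mm3. A separate cohort received 17 nmol dye i.p. After IVIS imaging, mice were killed by ketamine/xylazine overdose at each time point. Tumor, muscle, liver, lung, heart, kidneys and skin were rinsed, dried and IVIS-imaged; organ ROIs were normalized to tumor volume.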

MCF-7 xenografts [2] = test: In vivo NIRF imaging of tumor uptake in nude mice bearing MCF-7 xenografts; settings: for retention of fluorescence in tumors: two days after injection
Method in brief: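 Nude mice with estradiol-supported MCF-7 mammary fat-pad xenografts (about 150 mm3) received 17 nmol dye i.p. (n = 3). They were imaged under 2% isoflurane at serial time points up to 8 days on IVIS (Ex 740/Em 820 nm, auto exposure, F-stop 2). Tumor ROI radiance (p/s/cm2/sr) was background-subtracted using another body region and normalized to tumor volume.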

[3] = Partition coefficient in n-octanol and water, measured by NIR fluorescence; assay type: physicochemical; settings: octanol–water partitioning measured with NIRF
Method in brief: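 Compound (5 nmol) was shaken 10 min in 0.6 mL n-octanol plus 0.6 mL water (final 4.15 μM, within the linear fluorescence range), then centrifuged at 10,000 rpm for 5 min. Triplicate 100 μL aliquots of each layer were imaged on IVIS (Ex/Em 745/820 nm) as ROI average radiance. log P = log(octanol/water intensity), corrected by a per-probe solvent factor; mean and SD reported.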

LTED cells = test: Cell viability / growth inhibition by cell number count; assay type: cell-based, human
Method in brief: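 LTED cells (MCF-7-derived, phenol red-free medium, charcoal-dextran stripped FBS) seeded at 60,000/well in 6-well plates and grown 2 days at 37 °C. They were then exposed to test compound for 2–5 days with 0.1% final ethanol or DMSO vehicle. Cells were saline-rinsed, nuclei released with HEPES–MgCl2 and ZAP (ethylhexadecyldimethylammonium bromide/acetic acid) and Coulter-counted. Three independent repeats, normalized to 100% viability; dose–response curves gave IC50.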

[4] = Cell viability / growth inhibition in benign breast epithelial cells; assay type: cell-based; settings: human, MCF-10A cells (benign breast epithelial cells)

## CC1(C)C(=CC=C2CCCC(C=CC3=[N+](CCCCS(=O)(=O)[O-])c4ccccc4C3(C)C)=C2Cl)N(CCCCCC(=O)O)c2ccccc21 [Compound 5, 3H-Indolium, 2-[2-[3-[2-[1-(5-Carboxypentyl)-1,3-dihydro-3,3-dimethyl-2H-indol-2-ylidene]ethylidene]-2-chloro-1-cyclohexen-1-yl]ethenyl]-3,3-dimethyl-1-(4-sulfobutyl) Inner Salt]
MCF-7 xenografts [1]
  fluorescence intensity in tumor tissue compared to muscle: 8.6 fold
MCF-7 xenografts [2]; 17 nmol/mouse
  time of peak uptake (NIRF): about 30 h
  retention of fluorescence in tumors: retained in the tumors
MCF-7 xenografts [2]; 8 days after injection
  fluorescence intensity disappeared: 80%
[3]
  log P: 0.49

## CC1(C)C(/C=C/C2=C(Cl)C(=C\C=C3/N(CCCS(=O)(=O)[O-])c4ccccc4C3(C)C)/CCC2)=[N+](CCCS(=O)(=O)[O-])c2ccccc21.[Na+] [Compound 6, 3H-indolium, 2-[2-[2-chloro-3-[[1,3-dihydro-3,3-dimethyl-1-(3-sulfopropyl)-2H-indol-2-ylidene]ethylidene]-1-cyclohexen-1-yl]ethenyl]-3,3-dimethyl-1-(3-sulfopropyl)-, inner salt, sodium salt]
MCF-7 xenografts [1]
  fluorescence intensity in tumor tissue compared to muscle: 6.3 fold
MCF-7 xenografts [2]; 17 nmol/mouse
  retention of fluorescence in tumors: retained in the tumors
[3]
  log P: −1.13

## CC1(C)C(/C=C/C2=C(Cl)C(=C/C=C3\N(CCCCCC(=O)O)c4ccccc4C3(C)C)/CCC2)=[N+](CCCCCC(=O)O)c2ccccc21 [Compound 7]
MCF-7 xenografts [1]
  fluorescence intensity in tumor tissue compared to muscle: 4.5 fold
MCF-7 xenografts [2]; 17 nmol/mouse
  retention of fluorescence in tumors: retained in the tumors
[3]
  log P: 1.35

## CC(C)=CCC/C(C)=C/CC/C(C)=C/CSc1ccccc1C(=O)O [FTS, S-trans-trans-farnesylthiosalicylic acid]
LTED cells; Homo sapiens, read-out: IC50 (cell growth inhibition), LTED cells
  IC50: ~51.3 µM
LTED cells; read-out: IC50 (cell growth inhibition), LTED cells
  IC50: ~51.8 µM and < 50 µM
LTED cells; up to 75 μM
  inhibition of cells: 70–75%
[4]
  viability at 2 days, 50 µM: ~100%
